Test results: PMC6606825 (Journal of Ginseng Research, 2018)
Marks after values point to notes of the source that are not given here.

Assay: Pharmacokinetics of CK and its metabolite 20
Type: in vivo, healthy Chinese volunteers
Method in brief: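 Healthy adults given one oral tablet dose fasting (overnight, or 10 h in a crossover food-effect arm); 30 subjects from the 100/200/400 mg groups were pooled with 24 from 200 mg fasting periods. Plasma was stored at −70°C, extracted with MTBE plus internal standards and assayed by LC-MS/MS. Cmax was observed and AUClast calculated by linear trapezoid, each divided by dose. The metabolite/parent ratio was also calculated. Genotyping used Sequenom MassARRAY, and log-transformed values were compared by one-way ANOVA.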

[1] = ABCG2 rs3114018 AA (first line), mean (SD)
[2] = ABCG2 rs3114018 AA (third line), mean (SD)

CC(C)=CCC[C@](C)(O[C@@H]1O[C@H](CO)[C@@H](O)[C@H](O)[C@H]1O)[C@H]1CC[C@]2(C)[C@@H]1[C@H](O)C[C@@H]1[C@@]3(C)CC[C@H](O)C(C)(C)[C@@H]3CC[C@]12C [Ginsenoside compound K, 20-O-beta-D-glucopyranosyl-20(S)-protopanaxadiol]
CK Cmax/D (ABCG2 rs2725248 CC, mean (SD)): 4.46 (1.08) | CK AUClast/D [1]: 25.71 (14.88) | CK Cmax/D [1]: 3.40 (1.60) | CK AUClast/D [2]: 26.43 (22.97) | CK Cmax/D [2]: 3.36 (2.54) | CK AUClast/D (ABCG2 rs3114018 CA, mean (SD)): 30.74 (15.11) | CK Cmax/D (ABCG2 rs3114018 CA, mean (SD)): 4.02 (2.12) | CK AUClast/D (ABCG2 rs6857600 CC, mean (SD)): 29.60 (19.18) | CK Cmax/D (ABCG2 rs6857600 CC, mean (SD)): 3.72 (2.28) | CK AUClast/D (ABCG2 rs6857600 TC, mean (SD)): 26.00 (7.52) | CK Cmax/D (ABCG2 rs6857600 TC, mean (SD)): 3.79 (1.18) | CK AUClast/D (ABCG2 rs6857600 TT, mean (SD)): 16.47 (5.68) | CK Cmax/D (ABCG2 rs6857600 TT, mean (SD)): 2.37 (0.75) | CK AUClast/D (ABCG2 rs12505410 GG, mean (SD)): 36.50 (20.67) | CK Cmax/D (ABCG2 rs12505410 GG, mean (SD)): 3.96 (1.91) | CK AUClast/D (ABCG2 rs12505410 GT, mean (SD)): 33.35 (21.92) | CK Cmax/D (ABCG2 rs12505410 GT, mean (SD)): 4.39 (2.76) | CK AUClast/D (ABCG2 rs12505410 TT, mean (SD)): 22.29 (7.69) | CK Cmax/D (ABCG2 rs12505410 TT, mean (SD)): 3.00 (1.05) | CK AUClast/D (ABCG2 rs17731799 GG, mean (SD)): 25.71 (14.88) | CK Cmax/D (ABCG2 rs17731799 GG, mean (SD)): 3.40 (1.60) | CK AUClast/D (ABCG2 rs17731799 GT, mean (SD)): 32.10 (14.45) | CK Cmax/D (ABCG2 rs17731799 GT, mean (SD)): 4.13 (1.88) | CK AUClast/D (ABCG2 rs17731799 TT, mean (SD)): 26.40 (21.35) | CK Cmax/D (ABCG2 rs17731799 TT, mean (SD)): 3.47 (2.62) | CK AUClast/D (CFTR rs213950 AG, mean (SD)): 26.46 (20.44) | CK Cmax/D (CFTR rs213950 AG, mean (SD)): 3.36 (2.54) | CK AUClast/D (CFTR rs213950 GG, mean (SD)): 31.13 (15.12) | CK Cmax/D (CFTR rs213950 GG, mean (SD)): 4.14 (1.85) | CK AUClast/D (CFTR rs213968 CC, mean (SD)): 30.36 (14.71) | CK Cmax/D (CFTR rs213968 CC, mean (SD)): 4.14 (1.90) | CK AUClast/D (CFTR rs213968 CT, mean (SD)): 27.70 (20.72) | CK Cmax/D (CFTR rs213968 CT, mean (SD)): 3.43 (2.53) | CK AUClast/D (CFTR rs213968 TT, mean (SD)): 28.15 (14.72) | CK Cmax/D (CFTR rs213968 TT, mean (SD)): 3.81 (1.64) | CK AUClast/D (CFTR rs213976 GG, mean (SD)): 27.63 (17.53) | CK Cmax/D (CFTR rs213976 GG, mean (SD)): 3.62 (1.91) | CK AUClast/D (CFTR rs213976 GT, mean (SD)): 28.13 (20.65) | CK Cmax/D (CFTR rs213976 GT, mean (SD)): 3.63 (2.58) | CK AUClast/D (CFTR rs213976 TT, mean (SD)): 29.55 (14.70) | CK Cmax/D (CFTR rs213976 TT, mean (SD)): 3.89 (1.85) | CK AUClast/D (CFTR rs1042077 GG, mean (SD)): 28.15 (14.72) | CK Cmax/D (CFTR rs1042077 GG, mean (SD)): 3.81 (1.64) | CK AUClast/D (CFTR rs1042077 GT, mean (SD)): 27.96 (21.11) | CK Cmax/D (CFTR rs1042077 GT, mean (SD)): 3.46 (2.58) | CK AUClast/D (CFTR rs1042077 TT, mean (SD)): 30.54 (15.14) | CK Cmax/D (CFTR rs1042077 TT, mean (SD)): 4.12 (1.95) | CK AUClast/D (CFTR rs2106155 AA, mean (SD)): 25.97 (16.89) | CK Cmax/D (CFTR rs2106155 AA, mean (SD)): 3.41 (1.86) | CK AUClast/D (CFTR rs2106155 CA, mean (SD)): 31.04 (21.72) | CK Cmax/D (CFTR rs2106155 CA, mean (SD)): 4.02 (2.69) | CK AUClast/D (CFTR rs2106155 CC, mean (SD)): 29.28 (14.69) | CK Cmax/D (CFTR rs2106155 CC, mean (SD)): 3.86 (1.85) | CK AUClast/D (CFTR rs2237726 CC, mean (SD)): 29.76 (14.41) | CK Cmax/D (CFTR rs2237726 CC, mean (SD)): 3.89 (1.81) | CK AUClast/D (CFTR rs2237726 CT, mean (SD)): 26.16 (19.95) | CK Cmax/D (CFTR rs2237726 CT, mean (SD)): 3.35 (2.25) | CK AUClast/D (CFTR rs2237726 TT, mean (SD)): 32.16 (19.24) | CK Cmax/D (CFTR rs2237726 TT, mean (SD)): 3.98 (2.20) | CK AUClast/D (CFTR rs4148711 AA, mean (SD)): 28.15 (14.72) | CK Cmax/D (CFTR rs4148711 AA, mean (SD)): 3.81 (1.64) | CK AUClast/D (CFTR rs4148711 AT, mean (SD)): 27.70 (20.72) | CK Cmax/D (CFTR rs4148711 AT, mean (SD)): 3.43 (2.53) | CK AUClast/D (CFTR rs4148711 TT, mean (SD)): 29.34 (14.49) | CK Cmax/D (CFTR rs4148711 TT, mean (SD)): 3.89 (1.63) | CK AUClast/D (NR1I2 rs1464602 AA, mean (SD)): 28.65 (21.81) | CK Cmax/D (NR1I2 rs1464602 AA, mean (SD)): 3.54 (2.35) | CK AUClast/D (NR1I2 rs1464602 AG, mean (SD)): 33.46 (13.69) | CK Cmax/D (NR1I2 rs1464602 AG, mean (SD)): 4.62 (2.09) | CK AUClast/D (NR1I2 rs1464602 GG, mean (SD)): 20.43 (9.71) | CK Cmax/D (NR1I2 rs1464602 GG, mean (SD)): 2.65 (1.27) | CK AUClast/D (NR1I2 rs1523127 AA, mean (SD)): 29.24 (18.87) | CK Cmax/D (NR1I2 rs1523127 AA, mean (SD)): 3.82 (2.36) | CK AUClast/D (NR1I2 rs1523127 CA, mean (SD)): 27.08 (14.85) | CK Cmax/D (NR1I2 rs1523127 CA, mean (SD)): 3.53 (1.71) | CK AUClast/D (NR1I2 rs1523127 CC, n = 1): 28.50 (−) ^2) | CK Cmax/D (NR1I2 rs1523127 CC, n = 1): 3.49 (−) ^2) | CK AUClast/D (NR1I2 rs2276707 CC, mean (SD)): 25.30 (13.16) | CK Cmax/D (NR1I2 rs2276707 CC, mean (SD)): 3.46 (1.86) | CK AUClast/D (NR1I2 rs2276707 CT, mean (SD)): 30.38 (20.00) | CK Cmax/D (NR1I2 rs2276707 CT, mean (SD)): 3.88 (2.41) | CK AUClast/D (NR1I2 rs2276707 TT, mean (SD)): 28.36 (15.79) | CK Cmax/D (NR1I2 rs2276707 TT, mean (SD)): 3.71 (1.90) | CK AUClast/D (NR1I2 rs2472682 AA, mean (SD)): 21.56 (9.07) | CK Cmax/D (NR1I2 rs2472682 AA, mean (SD)): 2.87 (1.20) | CK AUClast/D (NR1I2 rs2472682 CA, mean (SD)): 34.34 (20.92) | CK Cmax/D (NR1I2 rs2472682 CA, mean (SD)): 4.45 (2.60) | CK AUClast/D (NR1I2 rs2472682 CC, mean (SD)): 24.44 (13.14) | CK Cmax/D (NR1I2 rs2472682 CC, mean (SD)): 3.17 (1.39) | CK AUClast/D (NR1I2 rs6785049 AA, mean (SD)): 22.20 (13.19) | CK Cmax/D (NR1I2 rs6785049 AA, mean (SD)): 2.88 (1.46) | CK AUClast/D (NR1I2 rs6785049 AG, mean (SD)): 32.86 (19.88) | CK Cmax/D (NR1I2 rs6785049 AG, mean (SD)): 4.27 (2.46) | CK AUClast/D (NR1I2 rs6785049 GG, mean (SD)): 24.29 (12.99) | CK Cmax/D (NR1I2 rs6785049 GG, mean (SD)): 3.22 (1.69) | CK AUClast/D (NR1I2 rs7643645 AA, mean (SD)): 26.64 (13.51) | CK Cmax/D (NR1I2 rs7643645 AA, mean (SD)): 3.76 (2.21) | CK AUClast/D (NR1I2 rs7643645 AG, mean (SD)): 27.63 (13.83) | CK Cmax/D (NR1I2 rs7643645 AG, mean (SD)): 3.41 (1.51) | CK AUClast/D (NR1I2 rs7643645 GG, mean (SD)): 39.83 (34.46) | CK Cmax/D (NR1I2 rs7643645 GG, mean (SD)): 5.06 (3.69)
